Experimental findings from article PMC5159310 (Bioorganic & medicinal chemistry letters, 2016) are described below.

Positions of bridges follow the written chain, without caps; N, C: chain ends. Non-standard residues stand in square brackets, D forms with d. Residues, ends and D or L forms follow the SMILES beside them. Nle = CCCC[C@H](N)C(=O)O

For orientation: half-life means the time needed for the level to fall by half in the phase considered. A higher half-life goes with slow loss. By IC50 is commonly meant the concentration that gives 50% inhibition.

The nature of one series: Metabolic stability. In kind it is in vitro ADME. As to conditions: rat, plasma.
Series [1] deals with bradykinin receptors (BRs). Nature of the series: Radioligand competition assay using [3H]BK in rat brain membranes. In kind it is binding. As to conditions: for BR, [3H]BK Log[IC50] / IC50 / BR, [3H]BK IC50: rat brain membranes, pH 6.8, [3H]BK; for BR, [3H]BK Log[IC50]: logarithmic value (negative); for IC50: read-out: BR, [3H]BK IC50. Summed up: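 Competitive binding against [3H]BK in rat brain membranes at pH 6.8. Non-specific binding was defined with 10 μM kallidin. Data came from at least two independent experiments run in duplicate. IC50 was derived by nonlinear least-squares regression and also reported as a logarithmic value.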
(Loss of bound radioactivity is the signal in a displacement assay; it reports binding, not function.)

For the compound `CCCC[C@H](NC(=O)[C@H](CCCCN)NC(=O)[C@@H]1CCCN1C(=O)[C@H](CCCCN)NC(=O)[C@@H](N)CCCC)C(=O)N[C@@H](CCCCN)C(=O)O` [ligand 1, H-Nle-Lys-Pro-Lys-Nle-Lys-OH] (H-[Nle]KPK[Nle]K-OH), in “Metabolic stability”, the half-life is less than 1 h.

In the case of “c^N,5[Leu-Arg-Ile-Arg-Glu]-Lys-OH (LRIREK-OH; lactam N-5; SMILES CC[C@H](C)[C@@H]1NC(=O)[C@H](CCCNC(=N)N)NC(=O)[C@H](CC(C)C)NC(=O)CC[C@@H](C(=O)N[C@@H](CCCCN)C(=O)O)NC(=O)[C@H](CCCNC(=N)N)NC1=O) [ligand 7]”, in series [1], the “BR, [3H]BK Log[IC50]” value is recorded as −5.82+0.09 and the IC50 worked out at 1.51 µM. Besides, the “reduction of affinity at the BRs (fold)” value in series [1] (compared with linear ligand 4) is 22 fold.

Take “H-c^1,5(-cisCH=CH-)[Ala-Lys-Pro-Lys-Ala]-Lys-OH (AKPKA; not fully specified; cis-CH=CH- dicarba bridge 1,5; C-terminal Lys; printed: Ala-Lys-Pro-Lys-Ala) [ligand 2]”: in series [1], the “BR, [3H]BK IC50” value is listed as “no competition”. Turning to “c^N,6[Lys-Leu-Arg-Ile-Arg-Glu]-Lys-OH (KLRIREK-OH; lactam N-6; SMILES CC[C@H](C)[C@@H]1NC(=O)[C@H](CCCNC(=N)N)NC(=O)[C@H](CC(C)C)NC(=O)[C@H](CCCCN)NC(=O)CC[C@@H](C(=O)N[C@@H](CCCCN)C(=O)O)NC(=O)[C@H](CCCNC(=N)N)NC1=O) [ligand 6]”, in series [1], the “BR, [3H]BK Log[IC50]” value is reported as −6.52+0.15 and the IC50 stood at 0.302 µM. With “H-c^1,5(-CH2CH2-)[Ala-Lys-Pro-Lys-Ala]-Lys-OH (AKPKA; not fully specified; -CH2CH2- dicarba bridge 1,5; C-terminal Lys; printed: Ala-Lys-Pro-Lys-Ala) [ligand 3]”, the “BR, [3H]BK IC50” value in series [1] is reported as “no competition”. Turning to `CC[C@H](C)[C@@H]1NC(=O)[C@H](CCCNC(=N)N)NC(=O)[C@H](CC(C)C)NC(=O)[C@H](Cc2ccccc2)NC(=O)CC[C@@H](C(=O)N[C@@H](CCCCN)C(=O)O)NC(=O)[C@H](CCCNC(=N)N)NC1=O` [ligand 5, c^N,6[Phe-Leu-Arg-Ile-Arg-Glu]-Lys-OH] (FLRIREK-OH; lactam N-6 (inferred)), the half-life in the series “Metabolic stability” was greater than 5 h.
